SENP6 block – inhibitors of human SENP6 protease; Recombinant SENP6 catalytic domain, aminoluciferin luminescence; inhibition, % at 10 µM; Q9GZR1; hit rate 1.8% among 330,000;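 active = inhibition above about 50% at the single tested dose, limit read from the data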
Target sequence (Q9GZR1 628-1112 limits assumed): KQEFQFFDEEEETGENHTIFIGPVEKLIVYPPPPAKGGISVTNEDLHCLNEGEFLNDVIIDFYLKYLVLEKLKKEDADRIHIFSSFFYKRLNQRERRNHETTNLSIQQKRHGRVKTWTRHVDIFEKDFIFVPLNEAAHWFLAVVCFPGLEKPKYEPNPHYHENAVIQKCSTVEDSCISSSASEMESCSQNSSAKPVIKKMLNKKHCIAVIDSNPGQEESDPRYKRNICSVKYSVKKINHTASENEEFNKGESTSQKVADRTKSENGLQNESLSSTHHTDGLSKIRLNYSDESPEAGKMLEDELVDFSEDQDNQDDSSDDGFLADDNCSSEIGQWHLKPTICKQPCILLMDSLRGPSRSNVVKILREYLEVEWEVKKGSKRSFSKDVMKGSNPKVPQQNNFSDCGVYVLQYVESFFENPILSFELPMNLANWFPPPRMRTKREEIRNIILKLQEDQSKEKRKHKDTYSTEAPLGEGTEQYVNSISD
SENP8 block-1 – blocks the human protease SENP8; Q96LD8; purified SENP8, Z-RLRGG-aminoluciferin cleavage, luminescence; inhibition, % at 10 µM; hit rate 1.2% among 330,000; AID 2540; in the data active = inhibition above about 50%
SENP7 inh – SENP7 protease inhibition. hit rate 1.5% among 330,000. recombinant SENP7, Z-RLRGG-aminoluciferin luminescence, 40 min. inhibition, % at 5 µM. AID 434973;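 active = inhibition above about 50% at the single test dose, limit read from the data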
SENP8 block-2 – SENP8 (human) protease inhibition. recombinant SENP8, Nedd8 substrate fluorescence. inhibition, % at 20 µM. AID 602440. Q96LD8. hit rate 0.64% among 360,000; in the data active = inhibition mostly above about 40%, no sharp cut-off; inactive = mostly below about 27%
SENP1 inh – inhibitors of human SENP1 SUMO protease catalytic domain; Q9P0U3; recombinant SENP1 catalytic domain, CyPet-SUMO1-YPet FRET cleavage; inhibition, % at 10 µM; hit rate 0.21% among 360,000; AID 624204;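 active = inhibition at least 30% at 10 µM, raw YFP signal under a set limit, fluorescence ratio 0.5 to 1.5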
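Test system: recombinant human SENP1 catalytic domain, His6-tagged / Medium: pH 8 Tris buffer with EDTA, NaCl, BME, BSA, NP40, catalase / Also added: SUMO1 FRET substrate flanked by Cypet and Ypet, 25 nM / Times: 50 min reaction at room temperature / Signal: FRET, CFP and YFP emission / Control set: no-enzyme low control and enzyme-plus-DMSO high control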
SENP8 conf-1 – confirmation of human SENP8 protease inhibitors | shares compounds with SENP7 inh | Recombinant SENP8, Z-RLRGG-aminoluciferin luminescence, 60 min | inhibition, % at 12.5 µM | hit rate 40% among 6,200 | AID 488912;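 active = mean inhibition across replicates above about 50%, limit read from the data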
SENP6 conf – human SENP6 inhibition, confirmed | inhibition, % at 12.5 µM | shares compounds with SENP7 inh | hit rate 58% among 6,200 | recombinant SENP6, Z-RLRGG-aminoluciferin luminescence | AID 488915
SENP7 confirm – human SENP7 inhibition, confirmed | shares compounds with SENP7 inh | recombinant SENP7, Z-RLRGG-aminoluciferin luminescence, 40 min | inhibition, % at 12.5 µM | hit rate 69% among 6,200 | AID 488917
Casp3 select – selectivity test for SENP inhibitors: human caspase-3 inhibition; shares compounds with SENP7 inh; purified caspase-3, Z-DEVD-aminoluciferin luminescence, 60 min; inhibition, % at 12.5 µM; hit rate 60% among 6,200; AID 488918;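 active = mean inhibition above about 50%, limit read from the data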
Luc interf – counter-screen for SENP inhibitors: luminescence interference; shares compounds with SENP7 inh; Pre-incubated SENP8/Z-RLRGG-aminoluciferin, luciferase luminescence interference; inhibition, % at 12.5 µM; hit rate 39% among 6,200; AID 488919;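 active = mean inhibition above about 50% when retested at one dose, limit read from the data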
SENP8 conf-2 – SENP8 (human) inhibition, single concentration confirmation; shares compounds with SENP8 block-2; purified SENP8, Nedd8-AMC/pro-Nedd8 cleavage fluorescence, 30 min; inhibition, % at 25 µM; hit rate 15% among 1,400; in the data active = inhibition mostly above about 39%, no sharp cut-off; inactive = mostly below about 34%
Large screens that a line does not name were inactive (follow-up assays come after a bar, where shown); ! = not active in a repeat. Rows were chosen to be rich in hits. Some 2.5% of all compounds tested hit in one or more screens of this group.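 The calls were made as follows, unless noted: active = mean inhibition above about 50% in the one-dose retest (limit read from the data); inactive = the rest.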

O=C1NC(=O)C(Nc2ccc(Cl)c(Cl)c2)C(=O)N1	SENP8 block-2 65 (no result: SENP6 block, SENP8 block-1, SENP7 inh) | SENP8 conf-2 76
CN(C=O)CP(=O)(O)CN(C)C=O	none
CCCCNC(=O)c1c(N)n(CCCOC)c2nc3ccccc3nc12	SENP6 block 89, SENP8 block-1 86 | SENP8 conf-1 inactive | SENP6 conf inactive | SENP7 confirm inactive | Casp3 select inactive | Luc interf inactive
CN1CC[C@@]2(C)c3cc(O)ccc3N(C)[C@@H]12	SENP8 block-2 44! (no result: SENP6 block, SENP8 block-1, SENP7 inh) | SENP8 conf-2 62
CCCCn1c(O)c(C(C)=NC(Cc2c[nH]c3ccccc23)C(=O)OC)c(=O)[nH]c1=O (stereo unspecified)	none
O=C(CCc1ccccc1)N1C[C@H]2C[C@@H](C1)c1cccc(=O)n1C2	SENP8 block-2 61 | SENP8 conf-2 inactive
O=c1cc(C2CCNCC2)[nH][nH]1	SENP8 block-2 55 | SENP8 conf-2 inactive
COc1cc(C2c3cc4c(cc3CC3COC(=O)C32)OCO4)cc(OC)c1OC (stereo unspecified)	none
CC(C)CNC(=O)c1c(N)n(Cc2ccco2)c2nc3ccccc3nc12	none
c1cncc(C2CCCCN2)c1 (stereo unspecified)	SENP8 block-2 55 | SENP8 conf-2 inactive
COCCCNC(=O)c1c(NC(=O)c2ccco2)n(Cc2ccccc2)c2nc3ccccc3nc12	none
O=[N+]([O-])c1cccc(CN2CC=C(c3ccc(F)cc3)CC2)c1	none
CN(C)Cc1c[nH]c2ccccc12	SENP8 block-2 41 | SENP8 conf-2 inactive
Cc1c(C(=O)Nc2ccccc2)c2cc(O)ccc2n1Cc1ccccc1	none
COCCCNC(=O)c1c(N)n(Cc2ccco2)c2nc3ccccc3nc12	none
Clc1cccc(Cl)c1NC1=NCCS1	none (no result: SENP6 block, SENP8 block-1, SENP7 inh)
COc1ccc2c(c1)NP(=S)(c1ccccc1)N2C (stereo unspecified)	SENP8 block-2 54 (no result: SENP6 block, SENP8 block-1, SENP7 inh) | SENP8 conf-2 inactive
O=[N+]([O-])c1ccccc1CN1CC=C(c2ccc(F)cc2)CC1	SENP8 block-2 44 | SENP8 conf-2 inactive
NNc1n[nH]c(=S)n1N	SENP8 block-2 42 | SENP8 conf-2 inactive
O=c1c2ccccc2nc(Cc2ccccc2)n1-c1ccc(O)cc1	none
CCOC(=O)c1c(N)n(CCCOC(=O)c2ccco2)c2nc3ccccc3nc12	none
CC12CN3CC(C)(CN(C1)C31CCOCC1)C2=O	SENP8 block-2 41 | SENP8 conf-2 inactive
CN1C(=O)C(Cc2ccsc2)C(=O)N(C)C1=O	SENP8 block-2 47 | SENP8 conf-2 inactive
COc1cc(C2c3cc(O)c(OC)cc3CC3C(=O)OCC32)ccc1O (stereo unspecified)	SENP8 block-2 44 (no result: SENP6 block, SENP8 block-1, SENP7 inh) | SENP8 conf-2 inactive
COc1ccccc1CCNC(=O)CCC(=O)N1CC2C[C@@H](C1)Cn1c2cccc1=O	SENP8 block-2 46 | SENP8 conf-2 inactive
CN1C(=O)C(Cc2ccccc2)C(=O)N(C)C1=O	none (no result: SENP6 block, SENP8 block-1, SENP7 inh)
CO[C@H]1C=CCCC=CC(=O)O[C@H]([C@H](C)C(=O)CCCC2CC(=O)NC(=O)C2)C(C)=C[C@@H](C)[C@@H]1O	none (no result: SENP6 block, SENP8 block-1, SENP7 inh)
CCCNC(=O)c1c(N)n(Cc2ccco2)c2nc3ccccc3nc12	none (no result: SENP8 block-2, SENP1 inh)
O=C(O)c1ccc([N+](=O)[O-])c([N+](=O)[O-])c1	SENP8 block-2 40 (no result: SENP6 block, SENP8 block-1, SENP7 inh) | SENP8 conf-2 inactive
COc1ccc(-n2c(=O)[nH]c3ccccc3c2=O)c(OC)c1	none
